{"source": "ChEMBL document CHEMBL1909618", "about": "“Non-steroidal dissociated glucocorticoid agonists: indoles as A-ring mimetics and function-regulating pharmacophores” (Bioorg Med Chem Lett, 2011)", "key": {"[1]": {"assay": "Half life in B10.R3 mouse at 1 mg/kg, iv", "assay_type": "ADME, organism-based", "design": "dose 1 mg/kg, route intravenous", "conditions": "in vivo", "method_in_brief": "(§1)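 Mouse PK: IV dose 1 mg/kg in PEG400/water (70:30); oral dose 30 mg/kg given as a suspension in 30% Cremophor. Values are the mean of 3 mice.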"}, "[2]": {"assay": "Oral bioavailability in B10.R3 mouse at 30 mg/kg", "assay_type": "ADME, organism-based", "conditions": "in vivo", "method_in_brief": "as §1"}, "[3]": {"assay": "Volume of distribution at steady state in Sprague-Dawley rat at 2 mg/kg, iv", "assay_type": "ADME, organism-based", "design": "dose 2 mg/kg, route intravenous", "conditions": "in vivo, read-out: Vdss", "method_in_brief": "(§2)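 Rat PK: IV dose 2 mg/kg in PEG400/water (70:30); oral dose 30 mg/kg in PEG400/H2O/Tween (80/18/2). Values are the mean of 3 rats.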"}, "[4]": {"assay": "Cmax in Sprague-Dawley rat at 30 mg/kg, po", "assay_type": "ADME, organism-based", "design": "dose 30 mg/kg, route oral", "conditions": "in vivo", "method_in_brief": "as §2"}, "[5]": {"assay": "AUC (infinity) in Sprague-Dawley rat at 30 mg/kg, po", "assay_type": "ADME, organism-based", "design": "dose 30 mg/kg, route oral, time infinity", "conditions": "plasma", "method_in_brief": "as §2"}, "Mus musculus [6]": {"tested_on": "Mus musculus", "assay": "Toxicity in B10.R3 mouse collagen-induced arthritis model assessed as change in serum triglyceride level at 30 mg/kg, po qd for 5 weeks relative to control", "assay_type": "organism-based", "design": "dose 30 mg/kg, route oral", "conditions": "in vivo, 840 h", "method_in_brief": "(§3)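 Arthritic B10.RIII CIA mice were dosed orally once daily for 5 weeks. At day 35 they were anesthetized with ketamine (50 mg/kg) and xylazine (15 mg/kg). Body fat was assessed by whole-body density scan. Serum triglycerides were measured by enzymatic kit (Wako L-Type TG-H) and free fatty acids by NEFA-C. Results are expressed as % change versus vehicle and compared by t-test.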"}, "Mus musculus [7]": {"tested_on": "Mus musculus", "assay": "Toxicity in B10.R3 mouse collagen-induced arthritis model assessed as change in serum free fatty acids level at 30 mg/kg, po qd for 5 weeks relative to control", "assay_type": "organism-based", "design": "dose 30 mg/kg, route oral", "conditions": "in vivo, 840 h", "method_in_brief": "as §3"}}, "data": [{"smiles": "CC(C)(C[C@@](O)(Cc1cc2ccc(C#N)cc2[nH]1)C(F)(F)F)c1cc(S(C)(=O)=O)cc2c1OCC2", "values": [{"measurement": "half-life", "setting": "[1]", "result": 2.5, "unit": "h"}, {"measurement": "bioavailability", "setting": "[2]", "result": 26, "unit": "%"}, {"measurement": "Vd", "setting": "[3]", "result": 7.7, "unit": "L/kg"}, {"measurement": "Cmax", "setting": "[4]", "result": 955, "unit": "ng/mL"}, {"measurement": "AUC(0-inf)", "setting": "[5]", "result": 4850, "unit": "ng·h/mL"}, {"measurement": "Activity", "setting": "Mus musculus [6]", "result": 11, "unit": "%"}, {"measurement": "Activity", "setting": "Mus musculus [7]", "result": 8, "unit": "%"}]}]}
